Test results: publication PMC2947312 (Neuron, 2010)

What was measured:
[1] = test system: γ-secretase (AICD, Aβ42 and Aβ40 formation from APP-CTFs); assay: Cell-free assay of AICD and Aβ formation, CHO-APPswe membranes; format: biochemical, Chinese hamster; conditions: DAPT 1 μM, Compound 3 over a broad range of concentrations
In short: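 CHO-APPswe membrane preparations were incubated cell-free with vehicle (0.2% DMSO), 1 μM DAPT, or a range of test compound concentrations. AICD (ε-site) and Aβ42/Aβ40 (γ-site) formation were measured in parallel from the same preparations, semi-quantitatively. Data are mean ± SEM, n ≥ 3.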

[2] = test system: γ-secretase-mediated ε-site processing of Notch (NΔE); assay: NICD formation in HEK-APP-NΔE_7-4 cells; format: cell-based, human; conditions: NΔE Notch/APP co-transfected cell line; DAPT 1 μM
In short: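 HEK293 cells doubly transfected with APP and Notch NΔE were treated overnight with test compound, 1 μM DAPT, or 0.2% v/v DMSO vehicle. Conditioned medium was collected, cell lysates were prepared, and anti-NICD immunoblots were run with GAPDH as a control. NICD was quantified by laser scanning densitometry against a half-volume vehicle sample.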

[3] = test system: Aβ42, Aβ40 and Aβtotal produced by CHO-APPswe cells; assay: CHO-APPswe cell-based Aβ assay; design: species or system Chinese hamster
In short: (§1)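 Stable lines: CHO-APPswe is CHO transfected with human APP695 carrying the Swedish double mutation (670/671 K/M to N/L). SH-SY5Y-APP is human neuroblastoma SH-SY5Y transfected with wild-type human APP751. Secreted Aβ40, Aβ42 and Aβtotal were measured in conditioned medium by mAb-specific sandwich ELISAs. Cytotoxicity was checked by Alamar Blue at the same compound concentrations, up to a maximum of 30 μM.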

[4] = test system: Aβ peptide variants from CHO-APPswe cells; assay: SELDI-TOF MS of Aβ peptide variants in CHO-APPswe conditioned medium; format: cell-based, Chinese hamster; conditions: 1 μM
In short: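 CHO-APPswe cells were treated with vehicle, reference γ-secretase inhibitor (1 µM) or test compound (1 µM). Conditioned medium was immunoprecipitated with anti-Aβ17-24 mAb 4G8. Ciphergen chips were prepared from the medium and analysed by SELDI-TOF mass spectrometry to profile Aβ peptide variants.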

[5] = test system: Aβ peptides secreted from Tg 2576 primary mixed brain cultures; assay: Aβ peptides in Tg 2576 mixed brain cultures; format: cell-based, mouse; conditions: Tg 2576 MBCs
In short: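 Neuronal cultures came from E17 Tg 2576 embryo brains, grown 6 days, then treated 18 h in triplicate wells at 10 concentrations in 3-fold dilution steps. Vehicle (PEG-400:H2O 80:20 v/v) was the negative control and BMS-299897 the positive control. Aβ38 was read by Meso Scale assay; Aβ40, Aβ42 and Aβtotal by mAb sandwich ELISA. Variants were resolved by anti-Aβ immunoprecipitation, tris-glycine gel electrophoresis and immunoblotting.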

[6] = test system: Aβ42, Aβ40 and Aβtotal produced by SH-SY5Y-APP cells; assay: SH-SY5Y-APP cell-based Aβ assay; design: species or system human
In short: as §1

Compound	effect on AICD formation [1]	effect on NICD formation [2]	effect on Aβ42, Aβ40 and Aβtotal peptide levels [3]	effect on Aβ peptide variants (SELDI-TOF MS) [4]	effect on Aβ42, Aβ40, Aβ38 and Aβtotal (Meso Scale ELISAs) ([5]; 18 h)	effect on Aβ peptide variants (IP/immunoblot) ([5]; BMS-299897 1 μM)	effect on Aβ42, Aβ40 and Aβtotal peptide levels [6]
C[C@H](NC(=O)Cc1cc(F)cc(F)c1)C(=O)N[C@H](C(=O)OC(C)(C)C)c1ccccc1 [DAPT, N-[N-(3,5-difluorophenacetyl)-L-alanyl]-S-phenylglycine t-butyl ester]	totally inhibited	prevented NICD production entirely	–	–	–	–	–
C[C@H](c1ccc(F)cc1CCCC(=O)O)N(c1cc(F)ccc1F)S(=O)(=O)c1ccc(Cl)cc1 [BMS-299897]	–	–	equivalently inhibited Aβ42, Aβ40 and Aβtotal peptide production	reduced the levels of all Aβ peptide variants to baseline levels	dose-dependent decrease in Aβ42, Aβ40, Aβ38 and Aβtotal levels	reduced the levels of all Aβ variants (Aβ37, Aβ38, Aβ40 and Aβ42) to undetectable levels	equivalently inhibited Aβ42, Aβ40 and Aβtotal peptide production
